Results reported in the M2OR odorant receptor database.

What was measured:
Conditions in all cases: stereoisomer not certain
O10Q1 Q10R E12D = system: O10Q1 Q10R E12D
Summary of the method: (§1)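 Values were gathered from published papers (main text and supplementary material), with extra details requested from the original authors when needed, and checked for typos and inconsistencies. Each receptor–molecule pair is called responsive (active) if the original authors judged the measured signal statistically different from baseline, and non-responsive (inactive) otherwise. Assay methods varied by source, often transient mammalian cell-line luciferase assays. Recorded details include cell line, G-protein, co-transfected protein and tags.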

O10R2 I170L = system: O10R2 I170L
Summary of the method: as §1

O10T2 I137M = system: O10T2 I137M
Summary of the method: as §1

O10V1 Q123R = system: O10V1 Q123R
Summary of the method: as §1

O10X1 N4T R181S = system: O10X1 N4T R181S
Summary of the method: as §1

O11G2 F3I I99N V116I = system: O11G2 F3I I99N V116I
Summary of the method: as §1

O11H1 M240V = system: O11H1 M240V
Summary of the method: as §1

O11H6 I107T = system: O11H6 I107T
Summary of the method: as §1

O11HC C156Y V240M = system: O11HC C156Y V240M
Summary of the method: as §1

O12D2 S104F = system: O12D2 S104F
Summary of the method: as §1

O13C2 H6Q = system: O13C2 H6Q
Summary of the method: as §1

O13C8 A19D = system: O13C8 A19D
Summary of the method: as §1

O13C9 H17L V19G L23H = system: O13C9 H17L V19G L23H
Summary of the method: as §1

O13C9 Q6H = system: O13C9 Q6H
Summary of the method: as §1

O13F1 F18S T254M = system: O13F1 F18S T254M
Summary of the method: as §1

O13F1 F18S = system: O13F1 F18S
Summary of the method: as §1

O13G1 K46I M146L = system: O13G1 K46I M146L
Summary of the method: as §1

O13G1 = system: O13G1
Summary of the method: as §1

O13H1 Y266S = system: O13H1 Y266S
Summary of the method: as §1

O13J1 = system: O13J1
Summary of the method: as §1

Measured: odorant receptor agonist call

Sequence of O13J1 (as listed by the source): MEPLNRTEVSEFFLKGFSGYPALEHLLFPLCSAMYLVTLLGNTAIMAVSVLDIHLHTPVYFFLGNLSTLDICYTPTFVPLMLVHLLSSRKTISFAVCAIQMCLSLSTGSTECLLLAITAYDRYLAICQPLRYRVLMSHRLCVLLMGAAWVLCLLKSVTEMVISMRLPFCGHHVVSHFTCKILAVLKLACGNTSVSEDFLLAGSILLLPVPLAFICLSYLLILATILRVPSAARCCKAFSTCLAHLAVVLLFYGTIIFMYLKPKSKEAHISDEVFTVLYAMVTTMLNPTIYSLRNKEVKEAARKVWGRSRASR
Sequence of O10R2 I170L (as listed by the source, stated change not applied): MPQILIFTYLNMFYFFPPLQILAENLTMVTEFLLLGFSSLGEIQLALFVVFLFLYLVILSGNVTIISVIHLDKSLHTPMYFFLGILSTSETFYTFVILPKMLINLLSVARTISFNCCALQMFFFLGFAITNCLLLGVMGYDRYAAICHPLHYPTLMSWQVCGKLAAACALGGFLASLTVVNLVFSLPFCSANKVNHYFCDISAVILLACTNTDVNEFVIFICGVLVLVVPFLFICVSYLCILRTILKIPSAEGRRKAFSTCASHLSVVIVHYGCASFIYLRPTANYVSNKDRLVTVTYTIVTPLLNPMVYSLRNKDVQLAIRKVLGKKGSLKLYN
Sequence of O13F1 F18S (as listed by the source, stated change not applied): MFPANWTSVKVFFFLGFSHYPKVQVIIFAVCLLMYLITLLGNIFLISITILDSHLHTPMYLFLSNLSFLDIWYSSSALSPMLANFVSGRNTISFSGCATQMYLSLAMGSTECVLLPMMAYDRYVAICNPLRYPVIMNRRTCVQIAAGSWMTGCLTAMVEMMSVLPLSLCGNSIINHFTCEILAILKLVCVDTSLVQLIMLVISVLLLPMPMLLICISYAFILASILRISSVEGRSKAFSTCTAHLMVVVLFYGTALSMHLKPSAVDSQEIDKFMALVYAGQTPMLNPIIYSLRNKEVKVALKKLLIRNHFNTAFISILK
Sequence of O11H6 I107T (as listed by the source, stated change not applied): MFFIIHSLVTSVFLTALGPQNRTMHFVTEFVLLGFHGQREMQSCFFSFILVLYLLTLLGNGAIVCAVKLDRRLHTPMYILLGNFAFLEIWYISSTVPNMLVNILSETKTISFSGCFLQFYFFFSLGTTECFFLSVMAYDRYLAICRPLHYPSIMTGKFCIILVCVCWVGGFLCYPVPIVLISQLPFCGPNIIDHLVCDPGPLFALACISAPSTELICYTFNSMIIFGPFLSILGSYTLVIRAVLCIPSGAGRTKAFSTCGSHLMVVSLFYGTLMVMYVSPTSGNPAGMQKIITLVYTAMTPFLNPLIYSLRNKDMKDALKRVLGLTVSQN
Sequence of O13H1 Y266S (as listed by the source, stated change not applied): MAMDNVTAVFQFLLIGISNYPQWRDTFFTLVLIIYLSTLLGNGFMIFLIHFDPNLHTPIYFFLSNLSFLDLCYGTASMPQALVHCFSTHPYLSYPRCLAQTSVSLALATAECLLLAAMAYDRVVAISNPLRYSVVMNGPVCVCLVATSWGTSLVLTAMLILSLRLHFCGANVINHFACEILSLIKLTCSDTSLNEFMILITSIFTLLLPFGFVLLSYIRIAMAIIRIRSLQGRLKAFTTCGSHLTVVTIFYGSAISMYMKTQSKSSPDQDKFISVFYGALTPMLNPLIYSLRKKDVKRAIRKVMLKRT
Sequence of O12D2 S104F (as listed by the source, stated change not applied): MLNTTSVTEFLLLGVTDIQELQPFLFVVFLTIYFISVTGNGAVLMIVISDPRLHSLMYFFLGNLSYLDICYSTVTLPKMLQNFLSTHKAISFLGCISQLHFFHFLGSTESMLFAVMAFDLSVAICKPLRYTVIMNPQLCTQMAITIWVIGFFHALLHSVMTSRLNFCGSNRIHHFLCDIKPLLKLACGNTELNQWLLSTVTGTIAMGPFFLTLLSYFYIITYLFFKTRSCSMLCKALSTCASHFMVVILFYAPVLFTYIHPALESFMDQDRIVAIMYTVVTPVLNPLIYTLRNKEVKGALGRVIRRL
Sequence of O13C8 A19D (as listed by the source, stated change not applied): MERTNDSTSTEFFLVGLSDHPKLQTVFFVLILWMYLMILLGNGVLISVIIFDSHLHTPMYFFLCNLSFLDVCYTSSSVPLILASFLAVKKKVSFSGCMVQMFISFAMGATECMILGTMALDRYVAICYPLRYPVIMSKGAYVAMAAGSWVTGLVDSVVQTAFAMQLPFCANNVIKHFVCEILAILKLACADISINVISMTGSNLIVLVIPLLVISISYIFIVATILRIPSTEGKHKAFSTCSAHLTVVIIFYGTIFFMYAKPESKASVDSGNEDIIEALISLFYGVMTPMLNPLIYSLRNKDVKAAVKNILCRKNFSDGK
Sequence of O13C2 H6Q (as listed by the source): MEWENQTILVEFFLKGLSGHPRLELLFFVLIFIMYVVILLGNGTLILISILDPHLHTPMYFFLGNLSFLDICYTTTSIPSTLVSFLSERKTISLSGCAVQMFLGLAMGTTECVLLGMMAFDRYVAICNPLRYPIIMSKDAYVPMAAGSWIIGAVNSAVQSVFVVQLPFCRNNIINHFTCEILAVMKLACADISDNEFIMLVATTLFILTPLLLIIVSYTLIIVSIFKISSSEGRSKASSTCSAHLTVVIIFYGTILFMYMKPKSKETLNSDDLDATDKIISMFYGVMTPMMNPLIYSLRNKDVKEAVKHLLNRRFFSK
Sequence of O13G1 (as listed by the source): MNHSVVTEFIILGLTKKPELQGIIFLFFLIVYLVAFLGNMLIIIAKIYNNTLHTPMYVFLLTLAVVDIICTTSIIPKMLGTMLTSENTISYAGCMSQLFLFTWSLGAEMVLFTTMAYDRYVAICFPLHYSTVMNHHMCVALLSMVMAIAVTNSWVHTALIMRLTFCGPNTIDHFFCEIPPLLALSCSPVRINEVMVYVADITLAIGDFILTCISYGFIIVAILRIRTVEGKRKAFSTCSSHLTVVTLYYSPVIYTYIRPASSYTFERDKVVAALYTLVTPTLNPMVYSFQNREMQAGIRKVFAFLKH
Sequence of O13C9 Q6H (as listed by the source): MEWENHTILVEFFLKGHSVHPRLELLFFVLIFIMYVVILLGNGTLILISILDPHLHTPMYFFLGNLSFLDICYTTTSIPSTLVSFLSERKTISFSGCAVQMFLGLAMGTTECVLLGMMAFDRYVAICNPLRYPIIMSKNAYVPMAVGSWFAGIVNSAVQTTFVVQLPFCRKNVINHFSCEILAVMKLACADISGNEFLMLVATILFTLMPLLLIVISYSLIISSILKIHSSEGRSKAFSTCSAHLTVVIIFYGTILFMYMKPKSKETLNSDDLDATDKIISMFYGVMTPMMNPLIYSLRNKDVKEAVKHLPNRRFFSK
Sequence of O10V1 Q123R (as listed by the source, stated change not applied): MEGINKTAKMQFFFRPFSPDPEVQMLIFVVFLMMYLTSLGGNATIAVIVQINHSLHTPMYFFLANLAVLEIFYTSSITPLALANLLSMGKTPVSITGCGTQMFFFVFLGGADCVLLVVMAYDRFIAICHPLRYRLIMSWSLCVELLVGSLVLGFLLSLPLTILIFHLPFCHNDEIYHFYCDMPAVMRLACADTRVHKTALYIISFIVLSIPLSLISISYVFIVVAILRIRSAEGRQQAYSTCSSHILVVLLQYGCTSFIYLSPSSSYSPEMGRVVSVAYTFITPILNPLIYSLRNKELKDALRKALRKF
Sequence of O10T2 I137M (as listed by the source, stated change not applied): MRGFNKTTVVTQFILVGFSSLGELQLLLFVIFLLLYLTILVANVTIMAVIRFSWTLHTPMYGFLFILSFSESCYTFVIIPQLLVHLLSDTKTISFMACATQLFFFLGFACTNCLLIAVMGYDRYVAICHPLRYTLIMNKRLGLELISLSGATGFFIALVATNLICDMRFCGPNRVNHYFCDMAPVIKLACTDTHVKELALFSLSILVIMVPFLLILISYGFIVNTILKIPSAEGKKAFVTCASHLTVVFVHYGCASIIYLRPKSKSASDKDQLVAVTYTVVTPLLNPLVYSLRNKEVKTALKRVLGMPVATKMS
Sequence of O11H1 M240V (as listed by the source, stated change not applied): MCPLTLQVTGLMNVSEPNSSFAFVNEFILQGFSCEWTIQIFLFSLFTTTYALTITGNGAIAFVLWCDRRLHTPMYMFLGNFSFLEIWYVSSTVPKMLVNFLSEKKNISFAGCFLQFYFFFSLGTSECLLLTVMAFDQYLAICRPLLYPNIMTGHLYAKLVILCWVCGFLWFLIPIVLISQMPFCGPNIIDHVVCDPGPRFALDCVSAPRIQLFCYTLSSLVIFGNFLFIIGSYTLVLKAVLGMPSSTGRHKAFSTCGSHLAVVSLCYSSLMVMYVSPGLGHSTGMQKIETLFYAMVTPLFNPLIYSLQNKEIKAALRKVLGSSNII

C=CCOC(=O)Cc1ccccc1
inactive: O10Q1 Q10R E12D | O10R2 I170L | O10T2 I137M | O10V1 Q123R | O10X1 N4T R181S | O11G2 F3I I99N V116I | O11H1 M240V | O11H6 I107T | O11HC C156Y V240M | O12D2 S104F | O13C2 H6Q | O13C8 A19D | O13C9 H17L V19G L23H | O13C9 Q6H | O13F1 F18S T254M | O13F1 F18S | O13G1 K46I M146L | O13G1 | O13H1 Y266S | O13J1
